# Source: PubChem BioAssay (The Scripps Research Institute Molecular Screening Center)
# MC4R antag cAMP: MC4R antagonists of cAMP signaling, primary screen, cell-based, TR-FRET, antagonist arm of biased-ligand search; MC4R-expressing cells, MTII-stimulated cAMP, LANCE TR-FRET; inhibition, % at 6.5 µM; actives 0.48% (n = 360,000); AID 540295, 2011;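 active = inhibition above its plate's cutoff, the mean of tested wells on that plate plus 3 SD, cut at about 29% in these data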;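 also: 0% = Melanotan II alone and 100% = Melanotan II plus saturating MCL0020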
# Target sequence (P32245 whole entry, looked up): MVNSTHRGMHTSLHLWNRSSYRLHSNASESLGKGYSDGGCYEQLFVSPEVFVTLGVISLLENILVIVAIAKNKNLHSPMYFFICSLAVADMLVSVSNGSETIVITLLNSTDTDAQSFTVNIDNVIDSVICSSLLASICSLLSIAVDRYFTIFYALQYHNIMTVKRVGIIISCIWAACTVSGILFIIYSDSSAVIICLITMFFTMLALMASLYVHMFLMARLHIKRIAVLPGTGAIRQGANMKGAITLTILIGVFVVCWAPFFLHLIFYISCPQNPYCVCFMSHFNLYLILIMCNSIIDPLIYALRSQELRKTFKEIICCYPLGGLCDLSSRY
#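 Material: U2OS-MC4R stable cell line | Reagent: Melanotan II challenge after compound preincubation | Doses: One concentration, 6.5 µM nominal | Incubation: 30-min compound preincubation, 1-h Melanotan II challenge, 1-h detection, room temperature | Signal: TR-FRET cAMP assay | Replicates: One well per compound, no replicates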
# MsrA act: bovine MsrA enzyme activators, primary screen, biochemical, absorbance, HTS; Methionine sulfoxide reductase A (Bos taurus); purified bovine MsrA, absorbance read-out; activation, % at 10.6 µM; actives 0.3% (n = 360,000); in the data active = activation above about 7.5%;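 also: 0% = vehicle and 100% = reference activator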
# MsrA inhibitor: bovine MsrA enzyme inhibitors, primary screen, biochemical, absorbance, HTS. purified bovine MsrA, absorbance read-out. actives 0.75% (n = 360,000). inhibition, % at 15.5 µM. AID 651718, 2012; in the data active = inhibition above about 4.5%;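 also: 0% = vehicle wells with enzyme and 100% = reference inhibitor wells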
# MC4R ag barr: MC4R agonists recruiting beta-arrestin, primary screen, cell-based, luminescence, agonist arm of biased-ligand search; actives 0.98% (n = 360,000); U2OS MC4R beta-arrestin complementation; percent of melanotan II response, DMSO zero; Melanocortin receptor 4 (Homo sapiens), P32245; AID 540308, 2011; activation, % at 8.9 µM;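 active = activation above a per-plate cutoff, the mean activation of sample wells on that plate plus 3 SD, cut at about 8% in these data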
# * hit, by the source's call; nt = not tested or not shown. This is a sample that favours compounds with a hit; in the whole collection about 2.3% have one here.
SMILES,MC4R antag cAMP,MsrA act,MsrA inhibitor,MC4R ag barr
O=C(NCC1OCCc2ccccc21)c1ccc(NC(=O)c2cccc(Br)c2)cc1 (stereo not drawn),16,0,-1,9.5*
Cc1nn(-c2ccccc2)c(N)c1N=Nc1ccc(Cl)cc1,3,-4,4,-2
Cc1cccc(-n2ncc3c(N4CC(C)CC(C)C4)ncnc32)c1 (stereo not drawn),-2,0,0,8.4*
COC(=O)C(C(=O)OC)C(CC(=O)c1ccc(C)cc1)c1cc(OC)c(OC)c(OC)c1 (stereo not drawn),3,-2,0,-2
O=C(Nc1ccsc1C(=O)NC1CCCCC1)c1ccc(F)cc1,15,-4,1,12*
CCC[C@@H](CN1CCC[C@H]1CN1C(N)=NC[C@@H]1Cc1ccccc1)N1C[C@@H]([C@H](C)CC)N(CCCC2CCCC2)C1=N,39*,0,nt,3
COc1ccc(C2C3=C(CC(c4ccco4)CC3=O)Nc3ccccc3N2C(C)=O)cc1 (stereo not drawn),-3,-4,5.3*,-2
COc1ccc(C2CC(c3ccc4ccccc4c3)=NN2C(=O)CNC2CCCCC2)cc1 (stereo not drawn),2,-2,-1,8.5*
Nc1nc(=S)c2ncn(C3CCCCC3)c2[nH]1,14,3,4.6*,-1
COc1ccc(C(=O)N/C(=C\c2ccccc2)C(=O)NC(CC(C)C)C(=O)O)cc1 (stereo not drawn),5,-3,0,-2
CCCc1nc2oc3c(Cl)ncnc3c2c2c1CCCC2,18,-9,2,-1
COc1ccc(CCN(C)CCCN2CC(c3ccccc3)CC2=O)cc1OC (stereo not drawn),1,3,2,-2
O=C(O)CCn1c(CO)nc2ccccc21,13,-3,-1,-2
Nc1c2c3c(sc2nc(=O)n1N)CCCC3,21,-1,-1,-4
COc1ccc(CNC(=O)COC(=O)c2cc(-c3ccc(Cl)s3)nc3ccccc23)cc1,0,2,0,9.2*
Clc1ccc(CSc2nnc(-c3c[nH]c4ccccc34)o2)cc1,9,-12,0,8.6*
NC(=O)c1ccsc1NC(=O)c1ccc(S(=O)(=O)N2CCCC2)cc1,4,-10,2,0
COc1ccccc1Cn1c(/C=C/c2ccccc2)nc2ccccc21,1,-3,2,-4
CCOc1ccccc1NC(=O)CNC(=O)c1nn(-c2ccc(OC)c(OC)c2)c(=O)c2ccccc12,6,-1,-1,-3
O=C(OCc1ccc(Br)cc1)c1cnc(Cl)c(Cl)c1,33*,0,0,-2
CCc1ccc(S(=O)(=O)/N=C2\C=C(Nc3ccc(O)cc3)C(=O)c3ccccc32)cc1,-25,3,nt,1
COCC(C)n1c(SCC(=O)N2CC(=O)Nc3ccccc32)nc2ccccc2c1=O (stereo not drawn),12,1,-1,0
CCCCc1cc(=O)oc2cc(C)cc(OCC(=O)Nc3cccnc3)c12,1,0,0,8.7*
O=C(Nc1ccc(N=Nc2ccccc2)cc1)c1ccccc1Cl,6,-2,1,9.5*
O=C(CBr)c1ccc([N+](=O)[O-])c(CS(=O)(=O)c2ccc(Cl)cc2)c1,34*,2,2,-3
SMILES,MC4R antag cAMP,MsrA act,MsrA inhibitor,MC4R ag barr
COc1ccccc1/C=C/C=C1N=C(/C=C/c2ccc(Cl)cc2)OC/1=O,1,-4,2,-2
COc1ccccc1N=Nc1c(C)n[nH]c1C,12,-3,4.6*,1
OC(CNCCC(c1ccccc1)c1ccccc1)COc1ccccc1 (stereo not drawn),8,1,-1,25*
CCCCNC(=O)c1ccc(/C=C2\Oc3ccccc3N(C)C2=O)cc1,5,-7,-1,9.2*
Clc1ccc(C2=CSC3=NCCN23)cc1Cl,-5,-3,0,-1
Cc1cc(=O)n(-c2ccccc2Cl)[nH]1,-1,-9,0,0
